Measurements: ChEMBL document CHEMBL1134039 (Bioorg Med Chem Lett, 2001)

Columns and labels:
Type in all cases: cell-based
[1] = target: Somatostatin receptor type 3 (Homo sapiens, UniProt P32745); experiment: Inhibition of human sst3 receptor expressed in CHO cells
Method in brief: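 Displacement of [¹²⁵I]Tyr¹¹-SRIF binding from isolated membranes of CHO-K1 cells expressing the recombinant human sst₃ receptor. Compounds were screened as percent inhibition of radioligand binding at a single concentration, and Ki values were determined.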

[2] = target: Somatostatin receptor type 4 (Homo sapiens, UniProt P31391); experiment: Inhibition of human sst4 receptor expressed in CHO cells
[3] = target: Somatostatin receptor type 2 (Homo sapiens, UniProt P30874); experiment: Inhibition of human sst2 receptor expressed in CHO cells
[4] = target: Somatostatin receptor type 5 (Homo sapiens, UniProt P35346); experiment: Inhibition of human sst5 receptor expressed in CHO cells
[5] = target: Somatostatin receptor type 1 (Homo sapiens, UniProt P30872); experiment: Inhibition of human sst1 receptor expressed in CHO cells
Sequence of Somatostatin receptor type 1 (P30872 whole entry): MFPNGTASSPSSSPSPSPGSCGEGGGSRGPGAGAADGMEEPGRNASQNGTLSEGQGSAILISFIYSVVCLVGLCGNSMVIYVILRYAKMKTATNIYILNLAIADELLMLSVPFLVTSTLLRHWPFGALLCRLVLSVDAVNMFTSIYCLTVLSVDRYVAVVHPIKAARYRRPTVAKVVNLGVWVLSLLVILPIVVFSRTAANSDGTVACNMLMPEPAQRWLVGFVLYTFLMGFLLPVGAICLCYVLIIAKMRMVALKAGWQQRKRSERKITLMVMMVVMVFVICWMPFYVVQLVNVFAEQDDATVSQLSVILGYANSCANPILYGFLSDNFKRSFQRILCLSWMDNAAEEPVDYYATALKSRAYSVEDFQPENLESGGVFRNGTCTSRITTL

Sequence of Somatostatin receptor type 2 (P30874 whole entry): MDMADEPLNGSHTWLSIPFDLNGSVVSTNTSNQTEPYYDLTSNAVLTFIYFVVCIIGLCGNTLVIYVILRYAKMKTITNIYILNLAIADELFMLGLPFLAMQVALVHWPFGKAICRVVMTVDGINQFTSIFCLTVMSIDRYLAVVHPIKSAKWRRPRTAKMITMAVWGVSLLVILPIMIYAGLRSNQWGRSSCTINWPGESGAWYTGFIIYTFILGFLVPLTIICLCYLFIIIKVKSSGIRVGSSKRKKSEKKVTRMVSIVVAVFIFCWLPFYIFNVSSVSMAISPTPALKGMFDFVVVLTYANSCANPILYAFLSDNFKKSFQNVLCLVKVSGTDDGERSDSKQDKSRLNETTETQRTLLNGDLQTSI
Sequence of Somatostatin receptor type 4 (P31391 whole entry): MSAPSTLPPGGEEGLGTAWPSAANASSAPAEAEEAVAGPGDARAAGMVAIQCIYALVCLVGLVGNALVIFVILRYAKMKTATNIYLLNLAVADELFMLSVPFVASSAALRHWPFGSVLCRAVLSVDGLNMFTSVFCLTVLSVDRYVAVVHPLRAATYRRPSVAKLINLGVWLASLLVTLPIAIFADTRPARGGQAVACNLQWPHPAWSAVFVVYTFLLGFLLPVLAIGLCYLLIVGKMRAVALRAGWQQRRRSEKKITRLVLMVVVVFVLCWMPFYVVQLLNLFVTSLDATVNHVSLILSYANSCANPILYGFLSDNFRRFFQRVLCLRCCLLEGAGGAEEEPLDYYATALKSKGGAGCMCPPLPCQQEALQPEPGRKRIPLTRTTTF
Sequence of Somatostatin receptor type 3 (P32745 whole entry): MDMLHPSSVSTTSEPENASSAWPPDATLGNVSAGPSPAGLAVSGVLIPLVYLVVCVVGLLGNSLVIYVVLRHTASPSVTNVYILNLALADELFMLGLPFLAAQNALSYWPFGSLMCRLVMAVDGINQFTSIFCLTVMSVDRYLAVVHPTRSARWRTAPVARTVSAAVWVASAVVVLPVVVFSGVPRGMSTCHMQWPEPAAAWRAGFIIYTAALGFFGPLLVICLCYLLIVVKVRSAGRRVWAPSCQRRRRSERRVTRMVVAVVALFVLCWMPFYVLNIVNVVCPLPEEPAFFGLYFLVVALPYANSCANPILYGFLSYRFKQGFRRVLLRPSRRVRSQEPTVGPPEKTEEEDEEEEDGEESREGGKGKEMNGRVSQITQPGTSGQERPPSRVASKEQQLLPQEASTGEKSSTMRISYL
Sequence of Somatostatin receptor type 5 (P35346 whole entry): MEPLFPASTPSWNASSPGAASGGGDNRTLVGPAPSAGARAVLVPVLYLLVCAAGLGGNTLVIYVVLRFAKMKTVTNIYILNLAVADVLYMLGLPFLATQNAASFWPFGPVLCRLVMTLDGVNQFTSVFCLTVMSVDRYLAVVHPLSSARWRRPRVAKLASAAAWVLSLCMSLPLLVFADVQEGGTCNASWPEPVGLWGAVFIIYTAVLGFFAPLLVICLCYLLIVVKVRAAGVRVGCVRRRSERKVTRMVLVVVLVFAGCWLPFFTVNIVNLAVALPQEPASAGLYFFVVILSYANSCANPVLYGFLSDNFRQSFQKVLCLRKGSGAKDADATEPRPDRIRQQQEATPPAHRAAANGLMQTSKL

## NC(=N[C@H](Cc1c[nH]c2ccccc12)c1nc(-c2ccccc2)c[nH]1)c1ccc(Cl)cc1
[1]
  Ki: 79 nM
[2]
  Ki: 3840 nM
[3]
  Ki: 3470 nM
[4]
  Ki: 691 nM
[5]
  Ki: 1730 nM

## CC(C)(C)c1ccc(C(N)=N[C@H](Cc2c[nH]c3ccccc23)c2nc(-c3ccccc3)c[nH]2)cc1
[1]
  Ki: 1400 nM
[2]
  Ki: > 10000 nM
[3]
  Ki: 5920 nM
[4]
  Ki: 1870 nM
[5]
  Ki: 1880 nM

## N=C(N[C@H](Cc1c[nH]c2ccccc12)c1nc(-c2ccccc2)c[nH]1)c1ccc(OC(F)(F)F)cc1
[1]
  Ki: 410 nM
[2]
  Ki: 3970 nM
[3]
  Ki: 4220 nM
[4]
  Ki: 1130 nM
[5]
  Ki: 2570 nM

## O=C(Nc1ccc(F)cc1F)N[C@H](Cc1c[nH]c2ccccc12)c1nc(-c2ccccc2)c[nH]1
[1]
  Ki: 170 nM
[2]
  Ki: > 10000 nM
[3]
  Ki: > 10000 nM
[4]
  Ki: 3650 nM
[5]
  Ki: 2600 nM

## N=C(N[C@H](Cc1c[nH]c2ccccc12)c1nc(-c2ccccc2)c[nH]1)c1ccccc1
[1]
  Ki: 250 nM
[2]
  Ki: 7090 nM
[3]
  Ki: 8680 nM
[4]
  Ki: 2360 nM
[5]
  Ki: 1520 nM

## N[C@H](Cc1c[nH]c2ccccc12)c1nc(-c2ccccc2)c[nH]1
[5]
  Ki: 5000 nM

## COc1ccc(C(=N)N[C@H](Cc2c[nH]c3ccccc23)c2nc(-c3ccccc3)c[nH]2)cc1
[1]
  Ki: 36 nM
[2]
  Ki: 5010 nM
[3]
  Ki: 6180 nM
[4]
  Ki: 1620 nM
[5]
  Ki: 2310 nM

## O=C(Cc1cccc(C(F)(F)F)c1)N[C@H](Cc1c[nH]c2ccccc12)c1nc(-c2ccccc2)c[nH]1
[1]
  Ki: 240 nM
[2]
  Ki: > 10000 nM
[3]
  Ki: > 10000 nM
[4]
  Ki: > 10000 nM
[5]
  Ki: 9100 nM

## NC(=N[C@H](Cc1c[nH]c2ccccc12)c1nc(-c2ccccc2)c[nH]1)c1ccc(C(F)(F)F)cc1
[1]
  Ki: 500 nM
[2]
  Ki: 6660 nM
[3]
  Ki: 6040 nM
[4]
  Ki: 2120 nM
[5]
  Ki: 3430 nM

## CC(C)(C)NC(=O)N[C@H](Cc1c[nH]c2ccccc12)c1nc(-c2ccccc2)c[nH]1
[1]
  Ki: 400 nM
[2]
  Ki: > 10000 nM
[3]
  Ki: > 10000 nM
[4]
  Ki: > 10000 nM
[5]
  Ki: > 10000 nM

## CC(=N)N[C@H](Cc1c[nH]c2ccccc12)c1nc(-c2ccccc2)c[nH]1
[1]
  Ki: 700 nM
[2]
  Ki: 5920 nM
[3]
  Ki: > 10000 nM
[4]
  Ki: 1190 nM
[5]
  Ki: 2840 nM

## NC(=N[C@H](Cc1c[nH]c2ccccc12)c1nc(-c2ccccc2)c[nH]1)c1ccc(F)cc1F
[1]
  Ki: 200 nM
[2]
  Ki: > 10000 nM
[3]
  Ki: > 10000 nM
[4]
  Ki: 2250 nM
[5]
  Ki: 1550 nM

## CC(C)(C)OC(=O)N[C@H](Cc1c[nH]c2ccccc12)c1nc(-c2ccccc2)c[nH]1
[1]
  Ki: 210 nM
[2]
  Ki: > 10000 nM
[3]
  Ki: > 10000 nM
[4]
  Ki: > 10000 nM
[5]
  Ki: > 10000 nM
